Each structure is given as a SMILES string.

The term Ki denotes a dissociation constant, usually derived from enzyme kinetics or from competition with a known ligand. A lower Ki goes with tighter binding.

The target of experiment [1] is Neuronal acetylcholine receptor subunit alpha-7 (Rattus norvegicus, UniProt Q05941). The experiment can be described thus: Binding affinity to subtype Nicotinic acetylcholine receptor alpha7 using [3H]-MLA as radioligand in rat brain. The format is tissue-based. An outline of the steps: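 Rat brain membrane fractions in HEPES-salt solution, competition against [3H]MLA at 22 °C. Nonspecific binding defined with 1 μM MLA. […] Mean ± SEM of 3-5 independent experiments.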

The target in experiment [2] is Neuronal acetylcholine receptor; alpha4/beta2 (Rattus norvegicus, UniProt P09483+P12390). The experiment can be described thus: Binding affinity to Nicotinic acetylcholine receptor alpha4-beta2 using +/-[3H]epibatidine as radioligand in rat brain. The format is tissue-based. An outline of the steps: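 Crude synaptic P2 membranes from Sprague–Dawley rat forebrain (cerebellum and medulla excluded), washed in HEPES-salt buffer pH-unspecified (HEPES 15 mM, NaCl 120 mM, KCl 5.4 mM, MgCl2 0.8 mM, CaCl2 1.8 mM). Mean ± SEM, n = 3-5.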
Chain of Neuronal acetylcholine receptor; alpha4/beta2 (P09483 whole entry): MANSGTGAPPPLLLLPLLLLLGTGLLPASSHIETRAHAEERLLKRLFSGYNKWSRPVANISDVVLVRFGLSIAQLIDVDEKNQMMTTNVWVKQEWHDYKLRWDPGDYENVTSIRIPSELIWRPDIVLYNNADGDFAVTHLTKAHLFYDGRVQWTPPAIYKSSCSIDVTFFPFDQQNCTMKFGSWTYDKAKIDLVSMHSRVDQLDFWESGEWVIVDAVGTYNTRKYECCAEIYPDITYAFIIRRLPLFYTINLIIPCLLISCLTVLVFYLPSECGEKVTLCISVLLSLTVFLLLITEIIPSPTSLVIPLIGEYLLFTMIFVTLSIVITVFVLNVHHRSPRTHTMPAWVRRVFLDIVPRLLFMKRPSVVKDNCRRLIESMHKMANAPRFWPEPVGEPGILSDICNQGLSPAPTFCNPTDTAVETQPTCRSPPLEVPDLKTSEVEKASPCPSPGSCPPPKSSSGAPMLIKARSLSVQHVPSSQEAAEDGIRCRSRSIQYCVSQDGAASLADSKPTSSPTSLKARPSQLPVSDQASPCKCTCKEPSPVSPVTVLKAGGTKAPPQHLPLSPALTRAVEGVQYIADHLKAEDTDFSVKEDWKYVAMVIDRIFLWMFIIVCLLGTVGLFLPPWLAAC
Chain of Neuronal acetylcholine receptor; alpha4/beta2 (P12390 whole entry): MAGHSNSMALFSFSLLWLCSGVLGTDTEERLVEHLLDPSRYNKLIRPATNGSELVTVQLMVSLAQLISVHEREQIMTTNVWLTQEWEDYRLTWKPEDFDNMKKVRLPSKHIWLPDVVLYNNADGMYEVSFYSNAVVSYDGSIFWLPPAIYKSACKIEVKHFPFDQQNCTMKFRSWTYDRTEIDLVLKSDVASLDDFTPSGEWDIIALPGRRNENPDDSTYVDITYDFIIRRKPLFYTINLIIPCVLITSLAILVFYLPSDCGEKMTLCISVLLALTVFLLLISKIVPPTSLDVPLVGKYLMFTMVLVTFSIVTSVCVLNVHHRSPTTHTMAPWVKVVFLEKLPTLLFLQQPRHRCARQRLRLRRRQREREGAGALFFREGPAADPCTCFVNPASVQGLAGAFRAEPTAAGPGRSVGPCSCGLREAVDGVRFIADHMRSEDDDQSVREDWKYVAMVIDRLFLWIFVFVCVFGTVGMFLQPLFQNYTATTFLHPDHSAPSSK

Chain of Neuronal acetylcholine receptor subunit alpha-7 (Q05941 whole entry): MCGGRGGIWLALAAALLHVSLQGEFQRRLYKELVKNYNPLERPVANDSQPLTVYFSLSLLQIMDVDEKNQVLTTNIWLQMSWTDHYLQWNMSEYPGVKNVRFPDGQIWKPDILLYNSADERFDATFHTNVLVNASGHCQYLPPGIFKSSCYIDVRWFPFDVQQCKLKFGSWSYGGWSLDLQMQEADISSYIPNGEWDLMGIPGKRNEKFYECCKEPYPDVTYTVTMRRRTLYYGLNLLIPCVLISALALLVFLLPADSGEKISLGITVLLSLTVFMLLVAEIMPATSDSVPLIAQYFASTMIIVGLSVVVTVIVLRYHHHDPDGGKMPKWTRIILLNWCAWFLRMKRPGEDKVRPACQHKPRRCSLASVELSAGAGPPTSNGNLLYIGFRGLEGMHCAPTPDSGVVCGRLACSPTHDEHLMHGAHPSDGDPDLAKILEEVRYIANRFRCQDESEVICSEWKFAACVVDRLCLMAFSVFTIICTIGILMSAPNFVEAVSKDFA

With `C1=C(c2ccnnc2)C2CC[C@H](CC1)N2`, the inhibition constant Ki in experiment [1] is above 10 nM; in experiment [2], 19 nM.
Consider `C1=C(c2cnccn2)C2CC[C@H](CC1)N2`, for which the Ki came to 250 nM in experiment [1] and 12 nM in experiment [2].
As for `C1=C(c2cncnc2)C2CC[C@H](CC1)N2`, the Ki in experiment [1] is 10.7 nM; in experiment [2], 0.14 nM.
Take `C1=C(c2cccnc2)C2CC[C@H](CC1)N2`: the Ki amounted to 0.95 nM in experiment [1] and 0.051 nM in experiment [2].
Turning to `Clc1ccc(C2=CCC[C@H]3CCC2N3)cn1`, in experiment [1], the Ki was determined as 12 nM.

These data come from ChEMBL document CHEMBL1135731, “Synthesis and nicotinic binding studies on enantiopure diazine analogues of the novel (2-chloro-5-pyridyl)-9-azabicyclo[4.2.1]non-2-ene UB-165” (J Med Chem, 2002).
